7 compounds from ChEMBL document CHEMBL1139324, “Chemical modification and biological evaluation of new semisynthetic derivatives of 28,29-Didehydronystatin A1 (S44HP), a genetically engineered antifungal polyene macrolide antibiotic” (J Med Chem, 2009) can be followed below.

By MIC is commonly meant the lowest concentration that inhibits growth of the organism. Read a low MIC as greater potency. The term MIC50 denotes an inhibitory concentration at the 50% level, which refers to growth in some studies and to a panel of isolates in others. High values mean weaker potency, low ones greater potency. What is called MIC90 is the lowest concentration that inhibits either 90% of growth or 90% of the strains tested, depending on the study. One may read the LD50 as the dose expected to kill half of the subjects tested. Read a high LD50 as lower toxicity.

The subject of one series is Aspergillus niger. The experiment in a line: Antifungal activity against Aspergillus niger ATCC 16404 after 48 hrs by broth microdilution method. The class given is functional. As to conditions: ATCC 16404, 48 h. The procedure, abridged:
(§1)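 Susceptibility of filamentous fungi (molds) by broth microdilution per NCCLS M38-A in 96-well microplates. The MIC is read as the lowest inhibitory concentration. It is given as one number when replicate data fully agreed.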

Series [1] concerns Candida albicans. Put plainly: Antifungal activity against Candida albicans ATCC 10231after 48 hrs by broth microdilution method. The class given is functional. The settings on record: ATCC 10231, 48 h. On the technique in general: In broth dilution the organism is exposed to a series of concentrations in liquid medium.
The nature of series [2]: Toxicity against human erythrocytes assessed as hemolytic activity at 5 ug/ml. The class given is cell-based, Erythrocyte. The settings on record: read-out: Activity. The procedure, abridged: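 Lysis of erythrocytes in defibrinated human blood was measured under buffered conditions with compound at 5 µg/mL. Percent hemolysis is the mean of blood samples from two donors.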

Series [3] has as its system Candida albicans. Put plainly: Antifungal activity against Candida albicans ATCC 14053 after 48 hrs by broth microdilution method. The class given is functional. As to conditions: ATCC 14053, 48 h. The procedure, abridged: (§2)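 Yeast susceptibility by broth microdilution per NCCLS M27-A in 96-well plates. MIC is the lowest concentration inhibiting growth. Where repeat runs fully coincided, a single value is reported.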

For the next series, the system named is Vanrija humicola. The experiment in a line: Antifungal activity against Cryptococcus humicolus ATCC 9949 after 48 hrs by broth microdilution method. It counts as functional. The settings on record: ATCC 9949, 48 h. The procedure, abridged: as §2
Another series deals with Fusarium oxysporum. The experiment in a line: Antifungal activity against Fusarium oxysporum VKM F-140 after 48 hrs by broth microdilution method. It counts as functional. The procedure, abridged: as §1
Series [4] in a line: Toxicity in Candida albicans ATCC 14053 infected iv dosed (C57BL/6xDBA/2)F1 B6D2F1 mouse. The settings on record: in vivo. It counts as organism-based.

In brackets after ≈: the same amount, converted by molar mass.

On to `C[C@@H]1[C@H](O)[C@@H](C)/C=C/C=C/C=C/C=C/C=C/C=C/C=C/[C@H](O[C@H]2O[C@@H](C)[C@H](O)[C@@H](N)[C@H]2O)C[C@@H]2O[C@](O)(C[C@@H](O)[C@H](O)CC[C@@H](O)C[C@@H](O)C[C@@H](O)CC(=O)O[C@H]1C)C[C@H](O)[C@H]2C(=O)N1CCN(CCO)CC1`, for which the MIC in the series with Aspergillus niger was 2 µg/mL (≈ 1.93 µM); in the series on Candida albicans [3], 1 µg/mL (≈ 0.965 µM); against Vanrija humicola it was 2 µg/mL (≈ 1.93 µM); in the series with Fusarium oxysporum it was 4 µg/mL (≈ 3.86 µM). In the series on Candida albicans [1], the MIC50 is 0.13 µg/mL (≈ 0.125 µM). Further, the MIC90 with Candida albicans [1] is 0.52 µg/mL (≈ 0.502 µM). Further, the hemolysis at 5 ug/ml in series [2] stood at 2%.

For the compound `CCOC(=O)CNC(=O)[C@H]1[C@@H]2C[C@@H](O[C@H]3O[C@@H](C)[C@H](O)[C@@H](N)[C@H]3O)/C=C/C=C/C=C/C=C/C=C/C=C/C=C/[C@H](C)[C@@H](O)[C@@H](C)[C@H](C)OC(=O)C[C@H](O)C[C@H](O)C[C@H](O)CC[C@@H](O)[C@H](O)C[C@](O)(C[C@@H]1O)O2`, the minimum inhibitory concentration (MIC) in the series with Aspergillus niger was 2 µg/mL (≈ 1.98 µM); against Candida albicans [3], 1 µg/mL (≈ 0.991 µM); with Vanrija humicola, 1 µg/mL (≈ 0.991 µM); against Fusarium oxysporum, 4 µg/mL (≈ 3.96 µM). Further, the MIC50 against Candida albicans [1] was 0.15 µg/mL (≈ 0.149 µM). For the same compound, the MIC90 with Candida albicans [1] came to 0.36 µg/mL (≈ 0.357 µM). The hemolysis at 5 ug/ml in series [2] turned out to be 38%.

With `C[C@@H]1[C@H](O)[C@@H](C)/C=C/C=C/C=C/C=C/C=C/C=C/C=C/[C@H](O[C@H]2O[C@@H](C)[C@H](O)[C@@H](N)[C@H]2O)C[C@@H]2O[C@](O)(C[C@@H](O)[C@H](O)CC[C@@H](O)C[C@@H](O)C[C@@H](O)CC(=O)O[C@H]1C)C[C@H](O)[C@H]2C(=O)NCCCO`, the MIC stood at 2 µg/mL (≈ 2.04 µM) in the series with Aspergillus niger, 1 µg/mL (≈ 1.02 µM) in the series on Candida albicans [3], 1 µg/mL (≈ 1.02 µM) with Vanrija humicola and 2 µg/mL (≈ 2.04 µM) in the series with Fusarium oxysporum. Moreover, the MIC50 against Candida albicans [1] was found to be 0.09 µg/mL (≈ 0.0917 µM). The same compound had an MIC90 with Candida albicans [1] of 0.27 µg/mL (≈ 0.275 µM). In addition, the hemolysis at 5 ug/ml in series [2] came to 4%.

As to `C[C@@H]1[C@H](O)[C@@H](C)/C=C/C=C/C=C/C=C/C=C/C=C/C=C/[C@H](O[C@H]2O[C@@H](C)[C@H](O)[C@@H](N)[C@H]2O)C[C@@H]2O[C@](O)(C[C@@H](O)[C@H](O)CC[C@@H](O)C[C@@H](O)C[C@@H](O)CC(=O)O[C@H]1C)C[C@H](O)[C@H]2C(=O)O`, in series [4], the LD50 was 2.2 mg/kg. This compound returned an MTD in series [4] of 0.64 mg/kg. The MIC against Aspergillus niger was 1 µg/mL (≈ 1.08 µM); in the series with Candida albicans [3], 1 µg/mL (≈ 1.08 µM); with Vanrija humicola, 1 µg/mL (≈ 1.08 µM); against Fusarium oxysporum it was 4 µg/mL (≈ 4.33 µM). Besides, in the series on Candida albicans [1], the MIC50 is 0.12 µg/mL (≈ 0.13 µM). In addition, in the series with Candida albicans [1], the MIC90 turned out to be 0.4 µg/mL (≈ 0.433 µM). Moreover, in series [2], the hemolysis at 5 ug/ml stood at 41%.

The compound `C[C@@H]1[C@H](O)[C@@H](C)/C=C/C=C/C=C/C=C/C=C/C=C/C=C/[C@H](O[C@H]2O[C@@H](C)[C@H](O)[C@@H](N)[C@H]2O)C[C@@H]2O[C@](O)(C[C@@H](O)[C@H](O)CC[C@@H](O)C[C@@H](O)C[C@@H](O)CC(=O)O[C@H]1C)C[C@H](O)[C@H]2C(=O)NCCCN(C)C` showed a 50% lethal dose (LD50) in series [4] of 16.4 mg/kg. Further, the MTD in series [4] is 11.9 mg/kg. For the same compound, the MIC with Aspergillus niger is 2 µg/mL (≈ 1.98 µM); against Candida albicans [3] it was 1 µg/mL (≈ 0.992 µM); against Vanrija humicola, 1 µg/mL (≈ 0.992 µM); with Fusarium oxysporum, 2 µg/mL (≈ 1.98 µM). The MIC50 in the series with Candida albicans [1] was determined as 0.08 µg/mL (≈ 0.0793 µM). Besides, the MIC90 in the series on Candida albicans [1] came out at 0.3 µg/mL (≈ 0.298 µM). Besides, the hemolysis at 5 ug/ml in series [2] stood at 2%.

Take `C[C@@H]1[C@H](O)[C@@H](C)/C=C/C=C/C=C/C=C/C=C/C=C/C=C/[C@H](O[C@H]2O[C@@H](C)[C@H](O)[C@@H](N(CCCN)CCCN)[C@H]2O)C[C@@H]2O[C@](O)(C[C@@H](O)[C@H](O)CC[C@@H](O)C[C@@H](O)C[C@@H](O)CC(=O)O[C@H]1C)C[C@H](O)[C@H]2C(=O)O`: the MIC in the series on Aspergillus niger, with Candida albicans [3], in the series with Vanrija humicola and against Fusarium oxysporum was 1 µg/mL (≈ 0.963 µM) in each case. This compound also came in with an MIC50 against Candida albicans [1] of 0.04 µg/mL (≈ 0.0385 µM). For the same compound, the MIC90 against Candida albicans [1] is 0.13 µg/mL (≈ 0.125 µM). Also, in series [2], the hemolysis at 5 ug/ml was determined as 15%.

On to `C[C@@H]1[C@H](O)[C@@H](C)/C=C/C=C/C=C/C=C/C=C/C=C/C=C/[C@H](O[C@@H]2O[C@H](C)[C@@H](O)[C@H](N)[C@@H]2O)C[C@@H]2O[C@](O)(C[C@@H](O)C[C@@H](O)[C@H](O)CC[C@@H](O)C[C@@H](O)CC(=O)O[C@H]1C)C[C@H](O)[C@H]2C(=O)O` [AMPHOTERICIN B], for which the LD50 in series [4] worked out at 2.8 mg/kg. The compound further showed an MTD in series [4] of 2.01 mg/kg. Moreover, the MIC was found to be 1 µg/mL (≈ 1.08 µM) against Aspergillus niger, 1 µg/mL (≈ 1.08 µM) against Candida albicans [3], 1 µg/mL (≈ 1.08 µM) against Vanrija humicola and 4 µg/mL (≈ 4.33 µM) in the series with Fusarium oxysporum. This compound also yielded an MIC50 against Candida albicans [1] of 0.11 µg/mL (≈ 0.119 µM). Besides, the MIC90 in the series with Candida albicans [1] stood at 0.36 µg/mL (≈ 0.39 µM). Further, the hemolysis at 5 ug/ml in series [2] came out at 30%.
